Assay results gathered from unrelated publications.
Each line is one published result; the experiments were not run side by side.
Matrix: plasma
Route: intravenous

Structure (SMILES) | test system | conditions | Vd
CCCC[C@@H]1NC(=O)[C@H](Cc2ccc(O)cc2)NC(=O)[C@@H]2CCCN2C(=O)[C@H](CC(=O)O)NC(=O)[C@H](C)NC(=O)[C@H](Cc2ccccc2)NC(=O)[C@@H]2CSCCC(=O)N3CN(CN(C3)C(=O)CCSC[C@@H](C(=O)N[C@@H](C)C(N)=O)NC1=O)C(=O)CCSC[C@H](NC(C)=O)C(=O)N[C@@H](CC(C)(C)C)C(=O)N1CCC[C@H]1C(=O)N[C@@H](CCC(=O)O)C(=O)N[C@H](CCCCNC(=O)CCc1cn(CCOCCOCCOCCOCCOCCOCCOCCOCCOCCOCCNC(=O)CCOCCN(CCOCCC(=O)NCCOCCOCCOCCOCCOCCOCCOCCOCCOCCOCCn3cc(CCC(=O)NCCCC[C@H]4NC(=O)[C@H](CCC(=O)O)NC(=O)[C@@H]5CCCN5C(=O)[C@H](CC(C)(C)C)NC(=O)[C@@H](NC(C)=O)CSCCC(=O)N5CN6CN(C5)C(=O)CCSC[C@H](NC(=O)[C@H](Cc5ccc(O)cc5)NC(=O)[C@@H]5CCCN5C4=O)C(=O)N[C@@H](Cc4ccccc4)C(=O)N[C@@H](C)C(=O)N[C@@H](CC(=O)O)C(=O)N4CCC[C@H]4C(=O)N[C@@H](Cc4ccc(O)cc4)C(=O)N[C@@H](CCCC)C(=O)N[C@H](C(=O)N[C@@H](C)C(N)=O)CSCCC6=O)nn3)CCOCCC(=O)NCCOCCOCCOCCOCCOCCOCCOCCOCCOCCOCCn3cc(CCC(=O)N[C@H]4CSCCC(=O)N5CN6CN(C5)C(=O)CCSC[C@H](NC(=O)[C@@H](CC(=O)O)NC(=O)[C@H](Cc5cccc7ccccc57)NC(=O)[C@@H]5CCCN5C4=O)C(=O)N[C@@H](CCSC)C(=O)N[C@@H](CCCCNC(=N)N)C(=O)N[C@@H](CC(=O)O)C(=O)N[C@@H](Cc4c[nH]c5ccccc45)C(=O)N[C@@H](CO)C(=O)N[C@@H]([C@@H](C)O)C(=O)N4CCC[C@H]4C(=O)N4C[C@H](O)C[C@H]4C(=O)N[C@@H](Cc4c[nH]c5ccccc45)C(=O)N[C@H](C(N)=O)CSCCC6=O)nn3)nn1)C(=O)N1CCC[C@H]1C(=O)N[C@@H](Cc1ccc(O)cc1)C(=O)N2 | rat | 2 mg/kg | 0.44 L/kg
CCc1cc(C(=O)NC)c2nccc(N3CCc4c(cc(Cn5ccnc5)cc4-c4cn(C)nc4C(F)(F)F)C3=O)c2c1 | male Sprague-Dawley rat | 3 mg/kg | 1 L/kg
Oc1c(-n2ccnn2)cnn1-c1cc(N2CCOCC2)ncn1 | male rat | 5 mg/kg | 0.62 L/kg
O=C(Nc1cc(F)c(F)c(F)c1)c1ccc(F)c(S(=O)(=O)NCc2cccc(B(O)O)c2)c1 | male Sprague-Dawley rat | 2 mg/kg | 11 L/kg
Oc1cc(O)cc(-c2cc3ccc(O)cc3o2)c1 | male rat | 5 mg/kg | 0.393 L/kg
C=CC(=O)Nc1cc(Nc2nccc(Nc3cc(Cl)c(F)cc3C(C)(C)O)n2)c(OC)cc1N1CC[C@@H](N(C)C)C1 | Wistar rat | 3 mg/kg | 13.6 L/kg
Oc1c(Br)cc(Cl)c2cccnc12 | Sprague-Dawley rat | 2 mg/kg | 21.3 L/kg
COc1cc(F)ccc1-c1ncnc(Nc2cccc(CS(N)(=O)=O)c2)n1 | male Wistar rat |  | 1.4 L/kg
CN1CCC(c2ccccc2CC(C)(C)Nc2nc(N3CCOCC3)nc(-n3c(C(F)F)nc4ccccc43)n2)CC1 | rat | 5 mg/kg, single dose | 23.7 L/kg
Cc1nc(Nc2ncc(C(=O)Nc3c(C)cccc3Cl)s2)cc(N2CCN(CCO)CC2)n1 | female Sprague-Dawley rat | 5 mg/kg | 4.6 L
CCCC[C@@H]1NC(=O)[C@H](Cc2ccc(O)cc2)NC(=O)[C@@H]2CCCN2C(=O)[C@H](CC(=O)O)NC(=O)[C@H](C)NC(=O)[C@H](Cc2ccccc2)NC(=O)[C@@H]2CSCCC(=O)N3CN(CN(C3)C(=O)CCSC[C@@H](C(=O)N[C@@H](CNC(=O)CCOCCOCCOCCOCCOCCOCCOCCOCCOCCOCCOCCOCCn3cc(CCC(=O)NCCC(=O)N(C)CC(=O)N(C)CC(=O)N(C)CC(=O)N(C)CC(=O)N(C)CC(=O)N(C)CC(=O)N(C)CC(=O)N(C)CC(=O)N(C)CC(=O)N(C)CC(=O)N[C@H]4CSCCC(=O)N5CN6CN(C5)C(=O)CCSC[C@H](NC(=O)[C@@H](CC(=O)O)NC(=O)[C@H](Cc5cccc7ccccc57)NC(=O)[C@@H]5CCCN5C4=O)C(=O)N[C@@H](CCSC)C(=O)N[C@@H](CCCCNC(=N)N)C(=O)N[C@@H](CC(=O)O)C(=O)N[C@@H](Cc4c[nH]c5ccccc45)C(=O)N[C@@H](CO)C(=O)N[C@@H]([C@@H](C)O)C(=O)N4CCC[C@H]4C(=O)N4C[C@H](O)C[C@H]4C(=O)N[C@@H](Cc4c[nH]c5ccccc45)C(=O)N[C@H](C(N)=O)CSCCC6=O)nn3)C(N)=O)NC1=O)C(=O)CCSC[C@H](NC(C)=O)C(=O)N[C@@H](CC(C)(C)C)C(=O)N1CCC[C@H]1C(=O)N[C@@H](CCC(=O)O)C(=O)N[C@H](C)C(=O)N1CCC[C@H]1C(=O)N[C@@H](Cc1ccc(O)cc1)C(=O)N2 | rat | 2 mg/kg | 0.46 L/kg
CCNC(=O)c1nc(-c2ccc3[nH]c(-c4nc(C)no4)cc3c2)c(C)[nH]1 | Sprague-Dawley rat | 1 mg/kg | 1.3 L/kg
COc1ccc2c(Cc3ccccc3F)c3[n+](cc2c1OC)CCc1cc2c(cc1-3)OCO2.[Br-] | rat | 5 mg/kg | 71.8 L/kg
